Laboratory results taken from ChEMBL document CHEMBL4390663, “Cationic biaryl 1,2,3-triazolyl peptidomimetic amphiphiles: synthesis, antibacterial evaluation and preliminary mechanism of action studies” (Eur J Med Chem, 2019).

Tests used:
Clostridioides difficile [1] = test: Antibacterial activity against Clostridium difficile NSW132 RT027 incubated for 48 hrs by CLSI method; assay type: functional; conditions: NSW132 RT027, 48 h
How it was run: (§1)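 Broth microdilution per CLSI anaerobe method in pre-reduced (2-4 h) Brucella broth with haemin and vitamin K, 35 °C anaerobically for 48 h. Compounds from 5 mg/mL DMSO stocks, twofold dilutions in water mixed with double-strength broth; final 0.25–128 μg/mL. […] Triplicate; modal MIC read visually as lowest concentration inhibiting growth.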

Escherichia coli = test: Antibacterial activity against Escherichia coli ATCC 25922 incubated for 18 hrs by CLSI method; assay type: functional; conditions: ATCC 25922, 18 h
How it was run: (§2)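 Screen run by CO-ADD: mid-log cultures in cation-adjusted MHB, 5 × 10^5 CFU/mL, compounds at up to 32 μg/mL in 1:2 serial dilutions (8 steps), final DMSO ≤0.5%, duplicate. 37 °C for 18 h without shaking; OD600 read against media-only and untreated-bacteria references. MIC = lowest concentration giving ≥80% inhibition; colistin standard.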

Klebsiella pneumoniae = test: Antibacterial activity against Klebsiella pneumoniae 700603 incubated for 18 hrs by CLSI method; assay type: functional; conditions: Klebsiella pneumoniae, 700603, 18 h; how it was run: as §2
Clostridioides difficile [2] = test: Antibacterial activity against Clostridium difficile ATCC 700057 incubated for 48 hrs by CLSI method; assay type: functional; conditions: ATCC 700057, 48 h; how it was run: as §1
Pseudomonas aeruginosa = test: Antimicrobial activity against Pseudomonas aeruginosa ATCC 27853 incubated for 18 hrs by CLSI method; assay type: functional; conditions: ATCC 27853, 18 h; how it was run: as §2
Staphylococcus aureus [3] = test: Antimicrobial activity against Staphylococcus aureus ATCC 43300 incubated for 18 hrs by CLSI method; assay type: functional; conditions: ATCC 43300, 18 h
Streptococcus pneumoniae = test: Antibacterial activity against Streptococcus pneumoniae ATCC 49619 incubated for 24 hrs by CLSI method; assay type: functional; conditions: ATCC 49619, 24 h
How it was run: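 CLSI broth microdilution in MHB with 2.5% lysed horse blood, 5% CO2, 35 °C, 24 h. Compounds from 5 mg/mL DMSO stocks diluted in water plus double-strength broth; final 0.25–128 μg/mL. […] Triplicate; modal MIC read visually as lowest growth-inhibiting concentration.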

[4] = Haemolytic activity in sheep erythrocytes at 50 ug/ml incubated for 2 hrs under shaking condition relative to control; assay type: ADME, cell-based, Ovis aries, Erythrocyte; conditions: read-out: Activity
How it was run: (§3)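 Compounds in PBS mixed with washed sheep erythrocytes (2% final) at 5 or 50 μg/mL, rocked 2 h at 37 °C, centrifuged; supernatant absorbance at 540 nm. PBS-only value subtracted, then expressed relative to water lysis (100%). Triplicate, means reported.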

Staphylococcus aureus [5] = test: Antimicrobial activity against Staphylococcus aureus ATCC 29213 incubated for 24 hrs by CLSI method; assay type: functional; conditions: ATCC 29213, 24 h
How it was run: (§4)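 Broth microdilution per CLSI aerobic guidance in Mueller Hinton broth, ambient air, 35 °C for 24 h. DMSO stocks were diluted in water, then serially diluted with double-strength broth inoculum added, for final 0.25–128 μg/mL. […] MIC was read visually as the lowest concentration inhibiting growth; the modal value of triplicates was recorded.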

Staphylococcus aureus [6] = test: Antibacterial activity against methicillin-resistant Staphylococcus aureus NCTC 10442 incubated for 24 hrs by CLSI method; assay type: functional; conditions: NCTC 10442, 24 h; how it was run: as §4
Enterococcus faecalis = test: Antibacterial activity against Enterococcus faecalis ATCC 29212 incubated for 24 hrs by CLSI method; assay type: functional; conditions: ATCC 29212, 24 h
Acinetobacter baumannii = test: Antimicrobial activity against Acinetobacter baumannii ATCC 19606 incubated for 18 hrs by CLSI method; assay type: functional; conditions: ATCC 19606 = CIP 70.34 = JCM 6841, 18 h; how it was run: as §2
[7] = Cytotoxicity against human HEK293 cells assessed as reduction in cell growth incubated for 20 hrs by resazurin dye-based fluorometric assay
How it was run: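 HEK293 cells, 5000 per well in DMEM + 10% FBS, exposed to compounds (top 32 μg/mL, 1:2 serial dilution ×8, ≤0.5% DMSO, duplicate) for 20 h at 37 °C, 5% CO2. Resazurin added (2.3 μg/mL final), 3 h further; fluorescence ex 560/em 590 nm. CC50 from sigmoidal dose-response fit against log concentration; tamoxifen standard.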

[8] = Haemolytic activity in sheep erythrocytes at 5 ug/ml incubated for 2 hrs under shaking condition relative to control; assay type: ADME, cell-based, Ovis aries, Erythrocyte; conditions: read-out: Activity; how it was run: as §3

SMILES: CC(C)CCOc1ccccc1-c1ccccc1OCc1cn(C[C@@H](CCCNC(=N)N)NC(=O)[C@@H](CCCCN)n2cc(CCc3ccccc3)nn2)nn1.Cl.Cl
- MIC (Clostridioides difficile [1]): 16 µg/mL
- MIC (Escherichia coli): 4 µg/mL
- MIC (Klebsiella pneumoniae): 16 µg/mL
- MIC (Clostridioides difficile [2]): 16 µg/mL
- MIC (Pseudomonas aeruginosa): 8 µg/mL
- MIC (Staphylococcus aureus [3]): 2 µg/mL
- MIC (Streptococcus pneumoniae): 4 µg/mL
- hemolysis at 2 h, 50 ug/ml [4]: 28.8%
- MIC (Staphylococcus aureus [5]): 4 µg/mL
- MIC (Staphylococcus aureus [6]): 4 µg/mL
- MIC (Enterococcus faecalis): 8 µg/mL
- MIC (Acinetobacter baumannii): 16 µg/mL
- CC50 at 20 h [7]: 17.4 µg/mL
- hemolysis at 2 h, 5 ug/ml [8]: 1.7%

SMILES: CC(C)CCOc1ccccc1-c1ccccc1OCc1cn(C[C@@H](CCCNC(=N)N)NC(=O)OCc2ccccc2)nn1.Cl
- MIC (Clostridioides difficile [1]): 32 µg/mL
- MIC (Escherichia coli): > 32 µg/mL
- MIC (Klebsiella pneumoniae): > 32 µg/mL
- MIC (Clostridioides difficile [2]): 32 µg/mL
- MIC (Pseudomonas aeruginosa): > 32 µg/mL
- MIC (Staphylococcus aureus [3]): 8 µg/mL
- MIC (Streptococcus pneumoniae): 16 µg/mL
- hemolysis at 2 h, 50 ug/ml [4]: 89.1%
- MIC (Staphylococcus aureus [5]): 4 µg/mL
- MIC (Staphylococcus aureus [6]): 4 µg/mL
- MIC (Enterococcus faecalis): 8 µg/mL
- MIC (Acinetobacter baumannii): > 32 µg/mL
- CC50 at 20 h [7]: > 32 µg/mL
- hemolysis at 2 h, 5 ug/ml [8]: 0.7%

SMILES: CC(C)CCOc1ccccc1-c1ccccc1OCc1cn(C[C@@H](CCCCN)NC(=O)[C@@H](CCCNC(=N)N)n2cc(C3CCCCC3)nn2)nn1.Cl.Cl
- MIC (Clostridioides difficile [1]): 8 µg/mL
- MIC (Escherichia coli): 8 µg/mL
- MIC (Klebsiella pneumoniae): 16 µg/mL
- MIC (Clostridioides difficile [2]): 4 µg/mL
- MIC (Pseudomonas aeruginosa): 8 µg/mL
- MIC (Staphylococcus aureus [3]): 4 µg/mL
- MIC (Streptococcus pneumoniae): 4 µg/mL
- hemolysis at 2 h, 50 ug/ml [4]: 22.9%
- MIC (Staphylococcus aureus [5]): 8 µg/mL
- MIC (Staphylococcus aureus [6]): 4 µg/mL
- MIC (Enterococcus faecalis): 8 µg/mL
- MIC (Acinetobacter baumannii): 16 µg/mL
- CC50 at 20 h [7]: 14.2 µg/mL
- hemolysis at 2 h, 5 ug/ml [8]: 1.9%

SMILES: CC(C)CCOc1ccc2ccccc2c1-c1c(OCc2cn(C[C@@H](CCCCN)NC(=O)[C@@H](CCCNC(=N)N)n3cc(CC4CCCCC4)nn3)nn2)ccc2ccccc12.Cl.Cl
- MIC (Clostridioides difficile [1]): 16 µg/mL
- MIC (Escherichia coli): 32 µg/mL
- MIC (Klebsiella pneumoniae): > 32 µg/mL
- MIC (Clostridioides difficile [2]): 8 µg/mL
- MIC (Pseudomonas aeruginosa): 32 µg/mL
- MIC (Staphylococcus aureus [3]): 2 µg/mL
- MIC (Streptococcus pneumoniae): 4 µg/mL
- hemolysis at 2 h, 50 ug/ml [4]: 88.8%
- MIC (Staphylococcus aureus [5]): 4 µg/mL
- MIC (Staphylococcus aureus [6]): 4 µg/mL
- MIC (Enterococcus faecalis): 4 µg/mL
- MIC (Acinetobacter baumannii): 16 µg/mL
- CC50 at 20 h [7]: > 32 µg/mL
- hemolysis at 2 h, 5 ug/ml [8]: 1.6%

SMILES: CC(C)CCOc1ccc2ccccc2c1-c1c(OCc2cn(C[C@@H](CCCNC(=N)N)NC(=O)Cc3ccccc3)nn2)ccc2ccccc12.Cl
- MIC (Clostridioides difficile [1]): 64 µg/mL
- MIC (Escherichia coli): > 32 µg/mL
- MIC (Klebsiella pneumoniae): > 32 µg/mL
- MIC (Clostridioides difficile [2]): 64 µg/mL
- MIC (Pseudomonas aeruginosa): > 32 µg/mL
- MIC (Staphylococcus aureus [3]): 4 µg/mL
- MIC (Streptococcus pneumoniae): 8 µg/mL
- hemolysis at 2 h, 50 ug/ml [4]: 87.4%
- MIC (Staphylococcus aureus [5]): 4 µg/mL
- MIC (Staphylococcus aureus [6]): 4 µg/mL
- MIC (Enterococcus faecalis): 8 µg/mL
- MIC (Acinetobacter baumannii): > 32 µg/mL
- CC50 at 20 h [7]: 16.5 µg/mL
- hemolysis at 2 h, 5 ug/ml [8]: 1%

SMILES: CC(C)CCOc1ccc2ccccc2c1-c1c(OCc2cn(C[C@@H](CCCNC(=N)N)NC(=O)OCc3ccccc3)nn2)ccc2ccccc12.Cl
- MIC (Clostridioides difficile [1]): 32 µg/mL
- MIC (Escherichia coli): > 32 µg/mL
- MIC (Klebsiella pneumoniae): > 32 µg/mL
- MIC (Clostridioides difficile [2]): 32 µg/mL
- MIC (Pseudomonas aeruginosa): > 32 µg/mL
- MIC (Staphylococcus aureus [3]): 4 µg/mL
- MIC (Streptococcus pneumoniae): 8 µg/mL
- MIC (Staphylococcus aureus [5]): 4 µg/mL
- MIC (Staphylococcus aureus [6]): 4 µg/mL
- MIC (Enterococcus faecalis): 8 µg/mL
- MIC (Acinetobacter baumannii): > 32 µg/mL
- CC50 at 20 h [7]: 13.8 µg/mL

SMILES: CC(C)CCOc1ccccc1-c1ccccc1OCc1cn(C[C@@H](CCCNC(=N)N)NC(=O)[C@@H](CCCCN)n2cc(C3CCCCC3)nn2)nn1.Cl.Cl
- MIC (Clostridioides difficile [1]): 32 µg/mL
- MIC (Escherichia coli): 8 µg/mL
- MIC (Klebsiella pneumoniae): 32 µg/mL
- MIC (Clostridioides difficile [2]): 32 µg/mL
- MIC (Pseudomonas aeruginosa): 8 µg/mL
- MIC (Staphylococcus aureus [3]): 4 µg/mL
- MIC (Streptococcus pneumoniae): 4 µg/mL
- MIC (Staphylococcus aureus [5]): 4 µg/mL
- MIC (Staphylococcus aureus [6]): 4 µg/mL
- MIC (Enterococcus faecalis): 8 µg/mL
- MIC (Acinetobacter baumannii): 8 µg/mL
- CC50 at 20 h [7]: 15.3 µg/mL

SMILES: CC(C)CCOc1ccccc1-c1ccccc1OCc1cn(C[C@@H](CCCNC(=N)N)NC(=O)[C@@H](CCCCN)n2cc(Cc3ccccc3)nn2)nn1.Cl.Cl
- MIC (Clostridioides difficile [1]): 64 µg/mL
- MIC (Escherichia coli): 8 µg/mL
- MIC (Klebsiella pneumoniae): 32 µg/mL
- MIC (Clostridioides difficile [2]): 64 µg/mL
- MIC (Pseudomonas aeruginosa): 16 µg/mL
- MIC (Staphylococcus aureus [3]): 4 µg/mL
- MIC (Streptococcus pneumoniae): 4 µg/mL
- MIC (Staphylococcus aureus [5]): 4 µg/mL
- MIC (Staphylococcus aureus [6]): 4 µg/mL
- MIC (Enterococcus faecalis): 8 µg/mL
- MIC (Acinetobacter baumannii): 16 µg/mL
- CC50 at 20 h [7]: 17.8 µg/mL

SMILES: CC(C)CCOc1ccccc1-c1ccccc1OCc1cn(C[C@@H](CCCNC(=N)N)NC(=O)Cc2ccccc2)nn1.Cl
- MIC (Clostridioides difficile [1]): 16 µg/mL
- MIC (Escherichia coli): > 32 µg/mL
- MIC (Klebsiella pneumoniae): > 32 µg/mL
- MIC (Clostridioides difficile [2]): 64 µg/mL
- MIC (Pseudomonas aeruginosa): > 32 µg/mL
- MIC (Staphylococcus aureus [3]): 16 µg/mL
- MIC (Streptococcus pneumoniae): 16 µg/mL
- MIC (Staphylococcus aureus [5]): 16 µg/mL
- MIC (Staphylococcus aureus [6]): 16 µg/mL
- MIC (Enterococcus faecalis): 16 µg/mL
- MIC (Acinetobacter baumannii): > 32 µg/mL
- CC50 at 20 h [7]: 29 µg/mL

SMILES: CC(C)CCOc1ccccc1-c1ccccc1OCc1cn(C[C@@H](CCCCN)NC(=O)[C@@H](CCCNC(=N)N)NC(=O)OCC2c3ccccc3-c3ccccc32)nn1.Cl.Cl
- MIC (Clostridioides difficile [1]): 32 µg/mL
- MIC (Escherichia coli): > 32 µg/mL
- MIC (Klebsiella pneumoniae): > 32 µg/mL
- MIC (Clostridioides difficile [2]): 32 µg/mL
- MIC (Pseudomonas aeruginosa): > 32 µg/mL
- MIC (Staphylococcus aureus [3]): 4 µg/mL
- MIC (Streptococcus pneumoniae): 4 µg/mL
- MIC (Staphylococcus aureus [5]): 4 µg/mL
- MIC (Staphylococcus aureus [6]): 4 µg/mL
- MIC (Enterococcus faecalis): 4 µg/mL
- MIC (Acinetobacter baumannii): > 32 µg/mL
- CC50 at 20 h [7]: > 32 µg/mL

SMILES: CC(C)CCOc1ccccc1-c1ccccc1OCc1cn(C[C@@H](CCCCN)NC(=O)[C@@H](CCCNC(=N)N)NC(=O)Cc2ccccc2)nn1.Cl.Cl
- MIC (Clostridioides difficile [1]): 16 µg/mL
- MIC (Escherichia coli): 16 µg/mL
- MIC (Klebsiella pneumoniae): 32 µg/mL
- MIC (Clostridioides difficile [2]): 16 µg/mL
- MIC (Pseudomonas aeruginosa): 32 µg/mL
- MIC (Staphylococcus aureus [3]): 4 µg/mL
- MIC (Streptococcus pneumoniae): 8 µg/mL
- hemolysis at 2 h, 50 ug/ml [4]: 17.5%
- MIC (Staphylococcus aureus [5]): 8 µg/mL
- MIC (Staphylococcus aureus [6]): 8 µg/mL
- MIC (Enterococcus faecalis): 8 µg/mL
- MIC (Acinetobacter baumannii): 32 µg/mL
- CC50 at 20 h [7]: 32 µg/mL
- hemolysis at 2 h, 5 ug/ml [8]: 0.6%
